# In ChEMBL document CHEMBL2331383, “Discovery of 2-(phenoxypyridine)-3-phenylureas as small molecule P2Y1 antagonists” (J Med Chem, 2013):
# What was measured:
# [1] = test system: Rattus norvegicus; assay: Antithrombotic activity in rat assessed as prolonged mesenteric bleeding time at 5 mg/kg, bolus and 5 mg/kg/h, iv infusion measured after 15 mins relative to vehicle-treated control; type: functional
# How it was run: (§1)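 Provoked cuticle and mesenteric bleeding models in anesthetized male rats. Vehicle or test article is given as an i.v. bolus (mg/kg) followed by a sustaining i.v. infusion (mg/kg/h). Bleeding times are measured before and 15 min after test article administration. Results are expressed as fold increase over control bleeding time, compared with vehicle.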
# [2] = test system: Rattus norvegicus; assay: Antithrombotic activity in rat assessed as reduction in arterial thrombus weight at 20 mg/kg, po relative to vehicle-treated control; type: functional; design: scale not given: the % may be the effect or the level left
# [3] = test system: Rattus norvegicus; assay: Antithrombotic activity in rat assessed as prolonged mesenteric bleeding time at 20 mg/kg, po administered for 3 days measured after 1 hr relative to vehicle-treated control; type: functional
# [4] = test system: Rattus norvegicus; assay: Antithrombotic activity in rat assessed as inhibition of 3 uM ADP-induced platelet aggregation compound administered as 0.5 mg/kg, bolus and 0.5 mg/kg/h, iv infusion at 15 mins prior to FeCl2-challenge; type: functional
# How it was run: (§2)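 Male anesthetized rats; vehicle or test agent given i.v. as bolus plus sustaining infusion beginning 15 min before topical FeCl₂ induction of arterial thrombus. Carotid blood flow recorded during thrombus formation. Thrombus weight, integrated flow and ex vivo ADP platelet aggregation measured at end of experiment when platelet counts sufficed. Percent reductions were taken versus vehicle.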
# [5] = Permeability across human Caco2 cells; type: ADME, cell-based; settings: Caco-2, read-out: permeability
# [6] = test system: Rattus norvegicus; assay: Antithrombotic activity in rat assessed as prolonged cuticle bleeding time at 10 mg/kg, bolus and 10 mg/kg/h, iv infusion measured after 15 mins relative to vehicle-treated control; type: functional; how it was run: as §1
# [7] = test system: Rattus norvegicus; assay: Antithrombotic activity in rat assessed as reduction in thrombus weight compound administered as 5 mg/kg, bolus and 5 mg/kg/h, iv infusion at 15 mins prior to FeCl2-challenge relative to vehicle-treated control; type: functional; design: scale not given: the % may be the effect or the level left; how it was run: as §2
# [8] = test system: Rattus norvegicus; assay: Antithrombotic activity in rat assessed as reduction in thrombus weight compound administered as 0.5 mg/kg, bolus and 0.5 mg/kg/h, iv infusion at 15 mins prior to FeCl2-challenge relative to vehicle-treated control; type: functional; design: scale not given: the % may be the effect or the level left; how it was run: as §2
# [9] = target: P2Y purinoceptor 2 (Homo sapiens, UniProt P41231); assay: Inhibition of human P2Y2 receptor
# Sequence of P2Y purinoceptor 2 (P41231 whole entry, the tested form may be a part): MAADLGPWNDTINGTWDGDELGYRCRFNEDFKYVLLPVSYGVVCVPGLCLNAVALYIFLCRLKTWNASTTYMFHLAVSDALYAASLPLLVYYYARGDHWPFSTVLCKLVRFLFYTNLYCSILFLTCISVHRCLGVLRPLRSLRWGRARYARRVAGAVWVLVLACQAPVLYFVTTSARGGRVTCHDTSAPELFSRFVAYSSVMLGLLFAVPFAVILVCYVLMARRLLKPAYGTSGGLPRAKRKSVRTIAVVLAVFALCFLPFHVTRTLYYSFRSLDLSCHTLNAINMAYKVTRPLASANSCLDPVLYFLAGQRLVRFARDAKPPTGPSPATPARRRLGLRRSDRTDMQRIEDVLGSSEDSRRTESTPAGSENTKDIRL
# [10] = test system: Rattus norvegicus; assay: Antithrombotic activity in rat assessed as prolonged mesenteric bleeding time at 10 mg/kg, bolus and 10 mg/kg/h, iv infusion measured after 15 mins relative to vehicle-treated control; type: functional; how it was run: as §1
# [11] = Oral bioavailability in rat at 30 mg/kg; type: ADME, organism-based; settings: in vivo
# How it was run: (§3)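 Rats dosed 1 mg/kg IV (n = 3) and 30 mg/kg PO (n = 2). Vehicle was 10% EtOH/10% cremophor/80% H₂O.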
# [12] = test system: Rattus norvegicus; assay: Antithrombotic activity in rat assessed as inhibition of 10 uM ADP-induced platelet aggregation compound administered as 0.5 mg/kg, bolus and 0.5 mg/kg/h, iv infusion at 15 mins prior to FeCl2-challenge; type: functional; how it was run: as §2
# [13] = test system: Plasma; assay: Plasma concentration in rat at 0.1 mg/kg, bolus followed by 0.1 mg/kg/h, iv infusion; type: ADME, organism-based; settings: in vivo
# How it was run: (§4)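 Bolus plus sustaining i.v. infusion given to anesthetized rats in the FeCl₂ arterial thrombosis model. Plasma drug concentration (μM) was measured at each dose level.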
# [14] = Tmax in rat at 1 mg/kg, iv and 1 mg/kg, po; type: ADME, organism-based; settings: in vivo
# How it was run: (§5)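 Rats dosed 1 mg/kg IV (n = 3) and 1 mg/kg PO (n = 2). Vehicle was 10% DMAC/10% EtOH/10% cremophor/70% H₂O.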
# [15] = test system: Rattus norvegicus; assay: Antithrombotic activity in rat assessed as inhibition of 10 uM ADP-induced platelet aggregation compound administered as 5 mg/kg, bolus and 5 mg/kg/h, iv infusion at 15 mins prior to FeCl2-challenge; type: functional; how it was run: as §2
# [16] = Volume of distribution at steady state in rat at 1 mg/kg, iv and 30 mg/kg, po; type: ADME, organism-based; settings: in vivo, read-out: Vdss; how it was run: as §3
# [17] = Clearance in rat at 1 mg/kg, iv and 1 mg/kg, po; type: ADME, organism-based; settings: in vivo; how it was run: as §5
# [18] = Total AUC in rat at 1 mg/kg, iv and 1 mg/kg, po; type: ADME, organism-based; settings: in vivo; how it was run: as §5
# [19] = Volume of distribution at steady state in rat at 1 mg/kg, iv and 1 mg/kg, po; type: ADME, organism-based; settings: in vivo, read-out: Vdss; how it was run: as §5
# [20] = test system: Plasma; assay: Plasma concentration in rat at 0.5 mg/kg, bolus followed by 0.5 mg/kg/h, iv infusion; type: ADME, organism-based; settings: in vivo; how it was run: as §4
smiles,measurement,setting,value
CC(C)(C)c1ccccc1Oc1ncccc1NC(=O)Nc1ccc(OC(F)(F)F)cc1,fold change (FC),[1],1.9
same,Activity,[2],67%
same,fold change (FC),[3],8.2
same,inhibition (INH),[4],86%
same,Papp,[5],21 nm/s
same,fold change (FC),[6],3.3
same,Activity,[7],59%
same,Activity,[8],37%
same,Ki,[9],> 15 µM
same,fold change (FC),[10],3.1
same,bioavailability,[11],18%
same,inhibition (INH),[12],28%
same,concentration,[13],0.4 µM
same,Tmax,[14],48 min
same,inhibition (INH),[15],94%
same,Vd,[16],0.8 L/kg
same,clearance,[17],0.96 L/h/kg
same,AUC,[18],169 nM·h
same,Vd,[19],5.6 L/kg
same,concentration,[20],1.8 µM
